In ChEMBL document CHEMBL1155468, “Syntheses and evaluation of anticonvulsant profile and teratogenicity of novel amide derivatives of branched aliphatic carboxylic acids with 4-aminobenzensulfonamide” (J Med Chem, 2010):
Activity calls are given as the source filed them. No cut-off for these calls is given here.

What was measured:
Mus musculus [1] = assay: Teratogenic effect in SWV mouse assessed as resorptions at 301 mg/kg, ip administered on morning of day 8 of gestation; assay type: toxicity, organism-based; design: dose 301 mg/kg, route intraperitoneal; settings: in vivo
Mus musculus [2] = assay: Neurotoxicity in CF1 albino mouse assessed as motor impairment at 100 mg/kg, ip after 4 hrs; assay type: toxicity, organism-based; design: dose 100 mg/kg, route intraperitoneal; settings: in vivo
Mus musculus [3] = assay: Anticonvulsant activity in CF1 albino mouse assessed as inhibition of maximal electroshock-induced seizures at 100 mg/kg, ip after 4 hrs; assay type: functional, organism-based; design: dose 100 mg/kg
Outline: (§1)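 Test compounds suspended in 0.5% methylcellulose and given ip to adult male CF no. 1 albino mice (18-25 g) at 0.01 mL/g body weight before maximal electroshock challenge.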

Mus musculus [4] = assay: Anticonvulsant activity in CF1 albino mouse assessed as inhibition of maximal electroshock-induced seizures at 300 mg/kg, ip after 4 hrs; assay type: functional, organism-based; design: dose 300 mg/kg; outline: as §1
Mus musculus [5] = assay: Teratogenic effect in SWV mouse assessed as dead fetuses at 301 mg/kg, ip administered on morning of day 8 of gestation; assay type: toxicity, organism-based; design: dose 301 mg/kg, route intraperitoneal; settings: in vivo
Mus musculus [6] = assay: Teratogenic effect in SWV mouse assessed as dead fetuses at 452 mg/kg, ip administered on morning of day 8 of gestation; assay type: toxicity, organism-based; design: dose 452 mg/kg, route intraperitoneal; settings: in vivo
Mus musculus [7] = assay: Anticonvulsant activity in CF1 albino mouse assessed as inhibition of subcutaneous pentylenetetrazole-induced seizures at 30 mg/kg, ip after 4 hrs; assay type: functional, organism-based; design: dose 30 mg/kg
Outline: (§2)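 Adult male CF no. 1 albino mice (18-25 g) dosed ip with compound suspended in 0.5% methylcellulose (0.01 mL/g). Convulsant: pentylenetetrazol dissolved in 0.9% saline as a 0.85% solution for mice, given subcutaneously.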

Mus musculus [8] = assay: Neurotoxicity in CF1 albino mouse assessed as motor impairment at 300 mg/kg, ip after 0.5 hrs; assay type: toxicity, organism-based; design: dose 300 mg/kg, route intraperitoneal; settings: in vivo
Mus musculus [9] = assay: Neurotoxicity in CF1 albino mouse assessed as motor impairment at 300 mg/kg, ip after 4 hrs; assay type: toxicity, organism-based; design: dose 300 mg/kg, route intraperitoneal; settings: in vivo
Mus musculus [10] = assay: Neurotoxicity in CF1 albino mouse assessed as motor impairment at 100 mg/kg, ip after 0.5 hrs; assay type: toxicity, organism-based; design: dose 100 mg/kg, route intraperitoneal; settings: in vivo
Mus musculus [11] = assay: Anticonvulsant activity in CF1 albino mouse assessed as inhibition of maximal electroshock-induced seizures at 30 mg/kg, ip after 4 hrs; assay type: functional, organism-based; design: dose 30 mg/kg; outline: as §1
Mus musculus [12] = assay: Anticonvulsant activity in CF1 albino mouse assessed as inhibition of subcutaneous pentylenetetrazole-induced seizures at 30 mg/kg, ip after 0.5 hrs; assay type: functional, organism-based; design: dose 30 mg/kg; outline: as §2
Mus musculus [13] = assay: Anticonvulsant activity in CF1 albino mouse assessed as inhibition of maximal electroshock-induced seizures at 300 mg/kg, ip after 0.5 hrs; assay type: functional, organism-based; design: dose 300 mg/kg; outline: as §1
Mus musculus [14] = assay: Anticonvulsant activity in CF1 albino mouse assessed as inhibition of subcutaneous pentylenetetrazole-induced seizures at 300 mg/kg, ip after 4 hrs; assay type: functional, organism-based; design: dose 300 mg/kg; outline: as §2
Mus musculus [15] = assay: Teratogenic effect in SWV mouse assessed as live fetuses at 452 mg/kg, ip administered on morning of day 8 of gestation; assay type: toxicity, organism-based; design: dose 452 mg/kg, route intraperitoneal; settings: in vivo
Mus musculus [16] = assay: Teratogenic effect in SWV mouse assessed as resorptions at 91 mg/kg, ip administered on morning of day 8 of gestation; assay type: toxicity, organism-based; design: dose 91 mg/kg, route intraperitoneal; settings: in vivo
Mus musculus [17] = assay: Teratogenic effect in SWV mouse assessed as resorptions at 181 mg/kg, ip administered on morning of day 8 of gestation; assay type: toxicity, organism-based; design: dose 181 mg/kg, route intraperitoneal; settings: in vivo
Mus musculus [18] = assay: Neurotoxicity in CF1 albino mouse assessed as motor impairment at 30 mg/kg, ip after 4 hrs; assay type: toxicity, organism-based; design: dose 30 mg/kg, route intraperitoneal; settings: in vivo
Mus musculus [19] = assay: Anticonvulsant activity in CF1 albino mouse assessed as inhibition of subcutaneous pentylenetetrazole-induced seizures at 100 mg/kg, ip after 4 hrs; assay type: functional, organism-based; design: dose 100 mg/kg; outline: as §2
Mus musculus [20] = assay: Teratogenic effect in SWV mouse assessed as dead fetuses at 91 mg/kg, ip administered on morning of day 8 of gestation; assay type: toxicity, organism-based; design: dose 91 mg/kg, route intraperitoneal; settings: in vivo
Mus musculus [21] = assay: Anticonvulsant activity in CF1 albino mouse assessed as inhibition of maximal electroshock-induced seizures at 100 mg/kg, ip after 0.5 hrs; assay type: functional, organism-based; design: dose 100 mg/kg; outline: as §1
Mus musculus [22] = assay: Anticonvulsant activity in CF1 albino mouse assessed as inhibition of maximal electroshock-induced seizures at 30 mg/kg, ip after 0.5 hrs; assay type: functional, organism-based; design: dose 30 mg/kg; outline: as §1
Mus musculus [23] = assay: Anticonvulsant activity in CF1 albino mouse assessed as inhibition of subcutaneous pentylenetetrazole-induced seizures at 100 mg/kg, ip after 0.5 hrs; assay type: functional, organism-based; design: dose 100 mg/kg; outline: as §2
Mus musculus [24] = assay: Teratogenic effect in SWV mouse assessed as live fetuses at 301 mg/kg, ip administered on morning of day 8 of gestation; assay type: toxicity, organism-based; design: dose 301 mg/kg, route intraperitoneal; settings: in vivo
Outline: (§3)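 Two-month-old nulligravid SWV females were mated overnight and checked for vaginal plugs the next morning; gestation onset was set at 10 p.m. the previous night. On gestation day 8.5, each dam received a single ip injection (0.55-2.7 mmol/kg range) or vehicle (25% aqueous Cremophor EL) at 10 μL/g body weight. Litters were scored for implants, resorptions, live and dead fetuses, and fetuses with neural tube defects.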

Mus musculus [25] = assay: Teratogenic effect in SWV mouse assessed as fetuses with neural tube deffects at 301 mg/kg, ip administered on morning of day 8 of gestation; assay type: toxicity, organism-based; design: dose 301 mg/kg, route intraperitoneal; settings: in vivo
Mus musculus [26] = assay: Teratogenic effect in SWV mouse assessed as resorptions at 452 mg/kg, ip administered on morning of day 8 of gestation; assay type: toxicity, organism-based; design: dose 452 mg/kg, route intraperitoneal; settings: in vivo
Mus musculus [27] = assay: Anticonvulsant activity in CF1 albino mouse assessed as inhibition of subcutaneous pentylenetetrazole-induced seizures at 300 mg/kg, ip after 0.5 hrs; assay type: functional, organism-based; design: dose 300 mg/kg; outline: as §2
Mus musculus [28] = assay: Neurotoxicity in CF1 albino mouse assessed as motor impairment at 30 mg/kg, ip after 0.5 hrs; assay type: toxicity, organism-based; design: dose 30 mg/kg, route intraperitoneal; settings: in vivo
Mus musculus [29] = assay: Teratogenic effect in SWV mouse assessed as live fetuses at 91 mg/kg, ip administered on morning of day 8 of gestation; assay type: toxicity, organism-based; design: dose 91 mg/kg, route intraperitoneal; settings: in vivo
Rattus norvegicus [30] = assay: Anticonvulsant activity in Sprague-Dawley rat assessed as inhibition of maximal electroshock-induced seizures at 30 mg/kg, po after 15 mins
Mus musculus [31] = assay: Teratogenic effect in SWV mouse assessed as live fetuses at 316 mg/kg, ip administered on morning of day 8 of gestation; assay type: toxicity, organism-based; design: dose 316 mg/kg, route intraperitoneal; settings: in vivo
Outline: (§4)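 SWV inbred mice: two-month-old nulligravid females mated overnight with males and checked for vaginal plugs next morning; gestation onset taken as 10 p.m. the previous night. On gestation day 8.5 each dam got one ip injection, 0.55–2.7 mmol/kg, in 25% aqueous Cremophor EL (vehicle controls dosed alike), 10 μL/g body weight. Litters and implants tallied; resorptions and live fetuses reported as counts with percentages.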

Mus musculus [32] = assay: Teratogenic effect in SWV mouse assessed as live fetuses at 159 mg/kg, ip administered on morning of day 8 of gestation; assay type: toxicity, organism-based; design: dose 159 mg/kg, route intraperitoneal; settings: in vivo; outline: as §3
Mus musculus [33] = assay: Teratogenic effect in SWV mouse assessed as resorptions at 159 mg/kg, ip administered on morning of day 8 of gestation; assay type: toxicity, organism-based; design: dose 159 mg/kg, route intraperitoneal; settings: in vivo; outline: as §4
Rattus norvegicus [34] = assay: Anticonvulsant activity in Sprague-Dawley rat assessed as inhibition of maximal electroshock-induced seizures at 30 mg/kg, po after 1 hr
Mus musculus [35] = assay: Teratogenic effect in SWV mouse assessed as fetuses with neural tube deffects at 522 mg/kg, ip administered on morning of day 8 of gestation; assay type: toxicity, organism-based; design: dose 522 mg/kg, route intraperitoneal; settings: in vivo; outline: as §3
Mus musculus [36] = assay: Teratogenic effect in SWV mouse assessed as live fetuses at 783 mg/kg, ip administered on morning of day 8 of gestation; assay type: toxicity, organism-based; design: dose 783 mg/kg, route intraperitoneal; settings: in vivo; outline: as §4
Rattus norvegicus [37] = assay: Anticonvulsant activity in Sprague-Dawley rat assessed as inhibition of maximal electroshock-induced seizures at 30 mg/kg, po after 4 hrs
Mus musculus [38] = assay: Teratogenic effect in SWV mouse assessed as dead fetuses at 522 mg/kg, ip administered on morning of day 8 of gestation; assay type: toxicity, organism-based; design: dose 522 mg/kg, route intraperitoneal; settings: in vivo
Outline: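 Inbred SWV mice, which are susceptible to VPA-induced neural tube defects. Two-month-old nulligravid females were mated overnight and checked for vaginal plugs next morning; gestation onset was taken as 10 p.m. the prior night. On gestation day 8.5, each dam received a single ip dose (range 0.55-2.7 mmol/kg) in 25% aqueous Cremophor EL at 10 μL/g. Dead fetuses were counted per implants.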

Mus musculus [39] = assay: Teratogenic effect in SWV mouse assessed as resorptions at 522 mg/kg, ip administered on morning of day 8 of gestation; assay type: toxicity, organism-based; design: dose 522 mg/kg, route intraperitoneal; settings: in vivo; outline: as §4
Mus musculus [40] = assay: Teratogenic effect in SWV mouse assessed as live fetuses at 522 mg/kg, ip administered on morning of day 8 of gestation; assay type: toxicity, organism-based; design: dose 522 mg/kg, route intraperitoneal; settings: in vivo; outline: as §4
Mus musculus [41] = assay: Teratogenic effect in SWV mouse assessed as resorptions at 783 mg/kg, ip administered on morning of day 8 of gestation; assay type: toxicity, organism-based; design: dose 783 mg/kg, route intraperitoneal; settings: in vivo; outline: as §4
Mus musculus [42] = assay: Teratogenic effect in SWV mouse assessed as resorptions at 316 mg/kg, ip administered on morning of day 8 of gestation; assay type: toxicity, organism-based; design: dose 316 mg/kg, route intraperitoneal; settings: in vivo; outline: as §4
Rattus norvegicus [43] = assay: Anticonvulsant activity in Sprague-Dawley rat assessed as inhibition of maximal electroshock-induced seizures at 30 mg/kg, po after 30 mins

Structure (SMILES): CCCC(CCC)C(=O)O [VALPROIC ACID]
- Activity (Mus musculus [1]): 11%
- Activity (Mus musculus [2]): Non-toxic
- Activity (Mus musculus [3]): inactive
- Activity (Mus musculus [4]): inactive
- Activity (Mus musculus [5]): 2.6%
- Activity (Mus musculus [6]): 0.6%
- Activity (Mus musculus [7]): inactive
- Activity (Mus musculus [8]): Toxic
- Activity (Mus musculus [9]): Non-toxic
- Activity (Mus musculus [10]): Non-toxic
- Activity (Mus musculus [11]): inactive
- Activity (Mus musculus [12]): inactive
- Activity (Mus musculus [13]): Active
- Activity (Mus musculus [14]): inactive
- Activity (Mus musculus [15]): 88.1%
- Activity (Mus musculus [16]): 5.7%
- Activity (Mus musculus [17]): 7.7%
- Activity (Mus musculus [18]): Non-toxic
- Activity (Mus musculus [19]): inactive
- Activity (Mus musculus [20]): 0.7%
- Activity (Mus musculus [21]): inactive
- Activity (Mus musculus [22]): inactive
- Activity (Mus musculus [23]): inactive
- Activity (Mus musculus [24]): 86.4%
- Activity (Mus musculus [25]): 1.5%
- Activity (Mus musculus [26]): 11.3%
- Activity (Mus musculus [27]): Active
- Activity (Mus musculus [28]): Non-toxic
- Activity (Mus musculus [29]): 93.6%

Structure (SMILES): NS(=O)(=O)c1ccc(NC(=O)Cc2ccccc2)cc1
- Activity (Rattus norvegicus [30]): inactive
- Activity (Mus musculus [31]): 96.4%
- Activity (Mus musculus [2]): Non-toxic
- Activity (Mus musculus [3]): Active
- Activity (Mus musculus [4]): Active
- Activity (Mus musculus [32]): 93.8%
- Activity (Mus musculus [33]): 6.2%
- Activity (Rattus norvegicus [34]): Active
- Activity (Mus musculus [35]): 3%
- Activity (Mus musculus [7]): inactive
- Activity (Mus musculus [8]): Non-toxic
- Activity (Mus musculus [36]): 16.7%
- Activity (Mus musculus [9]): Non-toxic
- Activity (Mus musculus [10]): Non-toxic
- Activity (Rattus norvegicus [37]): Active
- Activity (Mus musculus [38]): 1.8%
- Activity (Mus musculus [11]): inactive
- Activity (Mus musculus [12]): inactive
- Activity (Mus musculus [13]): Active
- Activity (Mus musculus [14]): inactive
- Activity (Mus musculus [39]): 34.5%
- Activity (Mus musculus [18]): Non-toxic
- Activity (Mus musculus [19]): inactive
- Activity (Mus musculus [40]): 63.7%
- Activity (Mus musculus [21]): Active
- Activity (Mus musculus [41]): 83.3%
- Activity (Mus musculus [22]): inactive
- Activity (Mus musculus [23]): inactive
- Activity (Mus musculus [42]): 3.6%
- Activity (Mus musculus [27]): inactive
- Activity (Mus musculus [28]): Non-toxic
- Activity (Rattus norvegicus [43]): inactive
